Compounds with a hit are over-represented: about 4.4% of the library has one in this group of screens.
EBI2 antag – blocks human EBI2 receptor beta-arrestin signaling | EBI2 beta-arrestin recruitment, luminescence, 7a,25-OHC stimulated | inhibition, % at 5 µM | actives 0.81% (n = 360,000); in the data active = inhibition above about 38%;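 note: enzyme fragment complementation signal reports receptor beta-arrestin coupling in cells; 0% = agonist plus DMSO wells and 100% = wells without agonist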
Target sequence (P32249 whole entry, looked up, the tested form may be a part): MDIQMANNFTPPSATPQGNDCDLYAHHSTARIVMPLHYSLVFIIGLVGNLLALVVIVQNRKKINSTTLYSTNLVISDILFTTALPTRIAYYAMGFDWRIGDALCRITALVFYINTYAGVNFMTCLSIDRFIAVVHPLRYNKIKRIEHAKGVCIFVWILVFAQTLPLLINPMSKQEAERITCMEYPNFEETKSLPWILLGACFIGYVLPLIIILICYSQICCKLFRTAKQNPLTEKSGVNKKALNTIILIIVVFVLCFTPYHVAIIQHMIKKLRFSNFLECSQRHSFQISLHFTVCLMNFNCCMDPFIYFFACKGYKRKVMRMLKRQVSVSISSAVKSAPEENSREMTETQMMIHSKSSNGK
MPTP block – blocks calcium-induced mitochondrial swelling; AID 602449; inhibition, % at 10 µM; actives 1.4% (n = 360,000); isolated mouse mitochondria, Ca2+ swelling absorbance, 30 min;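 active = inhibition of 50% or more, scaled per plate between neutral and stimulator controls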;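 note: 0% = DMSO wells given calcium and 100% = 1 mM EGTA wells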
NR3A LBD binder – modulates the human NR3A ligand-binding domain | NR3A LBD differential scanning fluorimetry, Tm shift; 0% = protein alone, 100% = glycine-bound protein | Tm shift relative to glycine control, % at 25 µM | actives 2.5% (n = 340,000);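 active = melting temperature shift of at least 10% of the positive control shift, at one fixed dose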
SENP1 FRET inh – SENP1 (human) catalytic domain inhibition. recombinant SENP1 catalytic domain, CyPet-SUMO1-YPet FRET cleavage. inhibition, % at 10 µM. actives 0.21% (n = 360,000);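 active = inhibition at least 30% at 10 µM, raw YFP signal under a set limit, fluorescence ratio 0.5 to 1.5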;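 note: 0% = enzyme with DMSO and 100% = no enzyme wells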
Target sequence (Q9P0U3 419-644 limits assumed): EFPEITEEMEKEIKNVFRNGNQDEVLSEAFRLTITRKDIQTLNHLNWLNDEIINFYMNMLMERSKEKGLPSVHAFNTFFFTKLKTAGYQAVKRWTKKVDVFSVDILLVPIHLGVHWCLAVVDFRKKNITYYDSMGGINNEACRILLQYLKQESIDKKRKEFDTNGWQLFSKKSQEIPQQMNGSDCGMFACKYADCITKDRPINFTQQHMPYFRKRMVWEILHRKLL
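system = hSENP1 catalytic domain, recombinant | reagent = SFCypet-SUMO1-SFYpet substrate at 25 nM | doses = one dose per compound, 10 µM, 0.5% DMSO | incubation = enzyme reaction for 50 min at room temperature, dark | measured by = FRET, CFP and YFP emission | controls = no-enzyme low, enzyme-DMSO high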
Starred values were filed as active, the others as inactive; . = no result shown; ! = a repeat was not active.

SMILES | EBI2 antag | MPTP block | NR3A LBD binder | SENP1 FRET inh
COc1ccc(CCN=C(N)NS(=O)(=O)c2ccc3ccccc3c2)cc1 | -1.3 | 3.2 | 18.0* | 0.2
CSc1cccc(N2CC(C(=O)Nc3cccc(S(=O)(=O)N4CCCC4)c3)CC2=O)c1 (stereo unspecified) | 6.0 | 0.8 | -11.3 | 0.3
COc1ccc(C(=O)/C=C/C(=O)N(Cc2ccccc2)C(C(=O)NC2CCCCC2)c2ccncc2)c(O)c1 (stereo unspecified) | 7.7 | 1.4 | 17.4* | 0.6
COc1ccc(S(=O)(=O)NC(N)=NCCc2ccccc2)cc1 | 8.5 | -0.6 | 0.5 | 1.6
O=C(NC(=S)Nc1ccc(Br)c(Cl)c1)C1CC1 | 3.2 | 0.8 | -2.1 | -0.5
Cc1ccnc(Nc2nc(-c3ccc(O)cc3O)cs2)c1 | -7.6 | 2.9 | 40.0* | 0.7
Oc1ccc(Nc2nc(-c3cccnc3)cs2)cc1 | -3.2 | 0.9 | -10.9 | 1.9
O=C(Nc1ccc(-c2nc3ccccc3o2)cc1)c1ccc(N2C(=O)C3C4C=CC(C4)C3C2=O)cc1 (stereo unspecified) | 4.8 | 3.3 | 18.4* | -0.2
COc1ccc(Cl)cc1-c1cc(C(=O)Nc2ccc(F)cc2)[nH]n1 | 20.4 | 0.4 | . | 0.5
Cc1cccc(-c2n[nH]c(S(C)(=O)=O)c2C#N)c1 | -7.1 | 1.9 | 2.0 | -2.6
COC(=O)c1cc(S(=O)(=O)N2CCN(c3ccc([N+](=O)[O-])cc3)CC2)c[nH]1 | 0.6 | 0.0 | 207.0* | -6.2
COc1ccc(S(=O)(=O)Nc2cc3c(cc2C(C)=O)OCO3)cc1 | 5.3 | 0.1 | -1.0 | -2.5
CCCCC(=O)NC(=S)NNC(=O)c1ccc(OC)cc1 | 4.7 | -2.9 | -1.1 | 1.6
O=C1NC[C@@H](CCCCN2C[C@H](Cc3ccc(O)cc3)N(CCc3ccccc3)C(=O)C2=O)N(CCc2ccccc2)C1=O | 0.4 | -1.1 | . | 4.2
c1cncc(-c2nc3cc4ccccc4cc3[nH]2)c1 | 4.5 | 2.0 | 22.3* | -13.6
COc1ccc(Cl)cc1NC(=O)COC(=O)Cc1cc(OC)c(OC)c(OC)c1 | 9.5 | -0.1 | 16.9* | -0.3
Cc1c(C(=O)OCC(=O)N(C)C2CCS(=O)(=O)C2)oc2ccc(Br)cc12 (stereo unspecified) | 3.7 | 2.6 | 1.5 | 1.0
COCc1c(C(=O)N/N=C/c2c[nH]c3ccccc23)nnn1-c1nonc1N | 40.8 | 2.5 | 18.1* | -1.5
CCN(CC)S(=O)(=O)c1cc(C(=O)OCC(=O)Nc2cccc(Br)c2)ccc1F | 9.3 | 35.9 | 18.4* | 2.4
COc1ccc(CC(=O)NNC(=O)COc2ccc(C)cc2)cc1S(=O)(=O)N1CCOCC1 | 8.8 | -0.8 | 10.1* | -0.1
COc1ccc(NC(=O)/C=C/c2ccc(S(=O)(=O)N3CCOCC3)cc2)cc1 | 0.5 | -1.0 | -9.7 | 0.0
COc1ccc(NC(=O)c2cccc(OC(F)F)c2)cc1Cl | 4.4 | 4.9 | 31.3* | 1.1
CCS(=O)(=O)C1=NN2C(=N)/C(=C\c3ccc(OCCOc4cccc(OC)c4)c(OC)c3)C(=O)N=C2S1 | -12.9 | 2.8 | 14.7* | -22.0
O=C(NCCSCc1ccco1)Nc1ccc(Cl)cc1 | 6.2 | 1.8 | -27.4 | 1.7
Cc1ccc(NS(=O)(=O)c2cccc(C(=O)NNC(=O)c3cccn3C)c2)c(C)c1 | -3.1 | -0.8 | 1.8 | 0.6
SMILES | EBI2 antag | MPTP block | NR3A LBD binder | SENP1 FRET inh
Cc1ccc(C(=O)Nc2ccc(NC(=O)c3cccs3)cc2)cc1[N+](=O)[O-] | 7.1 | 3.3 | 29.5* | 0.4
N#Cc1c(NC(=O)CSc2ncn[nH]2)sc2c1CCCC2 | -2.1 | 5.6 | -1.3 | 2.6
CCOc1ccccc1NC(=O)c1cc(C(=O)c2cc(Br)ccc2O)coc1=N | 13.4 | 43.9 | 24.9* | 2.4
COc1cc(/C=C/C(=O)N2CCN(c3ccccn3)CC2)cc(OC)c1OC | 16.0 | 22.7 | 6.7 | 0.0
CCCOc1ccc(-c2c(C(=O)N/N=C/c3ccc(OCC)cc3)nnn2-c2nonc2N)cc1 | 7.8 | -0.7 | 5.4 | -0.9
COc1ccc(NC(=O)CSc2nc(N)c(C#N)cc2C#N)cc1 | -3.3 | 0.7 | -1.9 | -26.7
CN(c1ccc(C(=O)Nc2ccccc2C(=O)N2CCCC2)cc1)S(C)(=O)=O | -7.5 | -1.0 | 15.1* | -1.4
COc1ccc(CC(=O)Nc2ccc(OC)nc2)cc1 | 0.4 | -2.0 | -0.9 | -0.3
O=C(N/N=C/c1c[nH]c2ccccc12)c1cccs1 | 6.5 | 0.5 | 22.6* | -0.4
c1ccc(OCCCCn2cnc3ccccc32)cc1 | -6.8 | 0.1 | 3.5 | -1.0
NC(=O)c1ccc(NS(=O)(=O)c2ccc3ccccc3c2)cc1 | -2.2 | 0.5 | 11.9* | 2.0
Cc1ccccc1OCc1nnc(SCC(=O)Nc2ccc3c(c2)OCO3)n1C | 5.0 | 1.3 | 1.2 | 0.0
O=c1[nH]c2ccc(Br)cc2o1 | 6.1 | -1.1 | 11.2* | 2.3
CCCc1c(C(=O)N/N=C/c2ccc(-c3ccccc3)cc2)nnn1-c1nonc1N | -3.1 | -0.9 | . | 1.2
O=C(NCC1CCN(Cc2ccc(F)cc2)CC1)Nc1cc(F)ccc1F | 11.9 | 5.1 | 10.0* | 0.6
Cc1ccc(N2CC(C(=O)Nc3ccc(S(=O)(=O)Nc4ncccn4)cc3)CC2=O)cc1C (stereo unspecified) | 6.6 | -0.4 | -0.4 | 2.3
O=[N+]([O-])c1ccc(N/N=C/c2cccnc2)cc1 | 2.7 | -0.7 | 11.9* | -25.0
COC(=O)C1=C(C)N(C)C(=S)N(C)C1c1cccc(Br)c1 (stereo unspecified) | 3.3 | -1.1 | -0.5 | 0.4
CCOc1ccc2nc(NC(=O)c3ccc(OCC4CCCO4)cc3)sc2c1 (stereo unspecified) | -28.3 | -1.5 | 19.7* | -7.6
S=C(c1ccccc1)N1CCCc2ccccc21 | -0.4 | -2.1 | 11.1* | 2.9
Cc1ccccc1C(=O)Nc1ccc(-c2nc3ccc(C(=O)c4ccccc4)cc3[nH]2)cc1 | -9.5 | -0.4 | 16.8* | 1.7
CC(C)OC(=O)C(C(=O)C(F)(F)F)c1cc(NS(=O)(=O)c2ccc3ccccc3c2)c2ccccc2c1O (stereo unspecified) | 19.9 | -13.8 | 24.3* | 4.5
O=S(=O)(N/N=C/c1c(F)cccc1Cl)c1ccccc1 | -5.3 | -1.7 | 10.2* | 3.3
COC(=O)[C@]12CCCCC=C1N(Cc1ccc(Cl)cc1Cl)C(=O)[C@H](CC(=O)NCCCN1CCCC1=O)C2 | -4.4 | -0.9 | . | 3.3
COc1ccc(/C=C2/SC(=S)N(CCC(=O)O)C2=O)cc1 | -0.9 | 0.6 | -0.1 | -31.5
SMILES | EBI2 antag | MPTP block | NR3A LBD binder | SENP1 FRET inh
NNc1nc(-c2ccccc2)nc2sc3c(c12)CCCC3 | 9.4 | 0.3 | 0.2 | -2.7
COc1ccc(Nc2nc(NCc3ccco3)nc(N/N=C/c3ccc(O)cc3)n2)cc1 | 7.3 | -1.1 | 19.1* | -5.9
COC(=O)c1ccc(COc2ccccc2/C=C(\C#N)C(=O)Nc2c(C)cc(C)cc2C)cc1 | -3.8 | -0.3 | 17.1* | 2.2
NC(=O)c1ccsc1NC(=O)COC(=O)c1cc(Cl)ccc1O | -8.3 | -0.5 | 19.5* | -2.9
CC(=O)c1ccc(N2CCC(c3cc(-c4ccc(Cl)cc4)n[nH]3)CC2)c([N+](=O)[O-])c1 | 22.7 | 45.4 | 14.2* | 2.3
COc1ccccc1/C=C/C(=O)OCC(=O)c1c[nH]c2ccccc12 | -8.7 | -0.4 | 11.4* | -0.7

High-throughput results deposited in PubChem by Sanford-Burnham Center for Chemical Genomics.
